Active and inactive are the calls of the source. The calls are words filed in the database; no cut-off is given here.
Assays:
[1] = target: Sphingosine 1-phosphate receptor 3 (Homo sapiens, UniProt Q99500); test: Agonist activity at human S1P3 receptor expressed in RBL cells by [35S]GTP-gammaS accumulation assay; assay type: cell-based
Method in brief: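 Sucrose-gradient-purified RBL S1P3 membranes (0.44 µg/well) precoupled 30 min on ice to WGA SPA beads with 2 µg/well saponin in HEPES/MgCl2/NaCl buffer pH 7.4. 5 µM GDP final and 0.3 nM [35S]GTPγS final added, then dispensed onto compound in DMSO. Read by scintillation proximity after 3 h at room temperature.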

[2] = Lipophilicity, log D of the compound at pH 7.4 by chromatography; assay type: physicochemical; conditions: buffer
[3] = target: T1, Sphingosine 1-phosphate receptor 1 (Homo sapiens, UniProt P21453); test: Agonist activity at human S1P1 receptor expressed in RH7777 cells by [35S]GTP-gammaS accumulation assay; assay type: cell-based
Method in brief: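 RH7777 S1P1 membranes (1.5 µg/well) precoupled 30 min on ice to WGA SPA beads in 20 mM HEPES, 10 mM MgCl2, 100 mM NaCl, pH 7.4, with 10 µM GDP and 90 µg/mL saponin (final). 0.5 nM [35S]GTPγS final added to compound; plates read immediately by scintillation proximity.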

[4] = target: T1, Sphingosine 1-phosphate receptor 1; test: Agonist activity at human S1P1 receptor expressed in CHO-K1 EDG1 cells by beta-arrestin recruitment assay; assay type: cell-based
Method in brief: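 CHO-K1 cells stably expressing beta-arrestin 2 and S1P1 fused to complementing beta-galactosidase fragments; grown to 80% confluency, harvested enzyme-free, resuspended in HEPES/BSA assay buffer pH 7.4. Cells at 1x10^4/well added to compound in DMSO, 90 min at 37°C/5% CO2, then 15 min at room temperature; chemiluminescent detection mix 60 min at room temperature, luminescence read.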

Rattus norvegicus [5] = test: Lymphopenia activity in Lewis rat at 1 mg/kg, po measured after 2 to 4 hrs; assay type: functional, organism-based
Rattus norvegicus [6] = test: Lymphopenia activity in Lewis rat at 1 mg/kg, po measured after 24 hrs; assay type: functional, organism-based
[7] = target: Sphingosine 1-phosphate receptor 2 (Homo sapiens, UniProt O95136); test: Agonist activity at human S1P2 receptor expressed in Saccharomyces cerevisiae after 24 hrs by reporter gene assay
Method in brief: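 S. cerevisiae with integrated S1P2 under the GPD promoter, seeded at 0.02 OD600 in histidine-free minimal medium with 5 mM 3-aminotriazole and 100 µM fluorescein-di-(β-D-glucopyranoside). Agonist-driven growth was read as fluorescein fluorescence (ex 485/em 535 nm) after 24 h at 30°C.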

Rattus norvegicus [8] = test: Lymphopenia activity in Lewis rat at 0.3 mg/kg, po measured after 24 hrs; assay type: functional, organism-based
Method in brief: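 Male Lewis rats (300-350 g) bled by venepuncture the day before dosing. Compound given orally at 0.1-3 mg/kg, or vehicle (1% methylcellulose, 4 mL/kg). Blood taken 0.25-54 h post-dose and lymphocytes counted on an automatic haematology analyser.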

[9] = target: T2, Sphingosine 1-phosphate receptor 4 (Homo sapiens) (UniProt O95977); test: Agonist activity at human S1P4 receptor expressed in CHO-K1 cells by aequorin calcium accumulation assay; assay type: functional, cell-based
T2 sequence (whole entry): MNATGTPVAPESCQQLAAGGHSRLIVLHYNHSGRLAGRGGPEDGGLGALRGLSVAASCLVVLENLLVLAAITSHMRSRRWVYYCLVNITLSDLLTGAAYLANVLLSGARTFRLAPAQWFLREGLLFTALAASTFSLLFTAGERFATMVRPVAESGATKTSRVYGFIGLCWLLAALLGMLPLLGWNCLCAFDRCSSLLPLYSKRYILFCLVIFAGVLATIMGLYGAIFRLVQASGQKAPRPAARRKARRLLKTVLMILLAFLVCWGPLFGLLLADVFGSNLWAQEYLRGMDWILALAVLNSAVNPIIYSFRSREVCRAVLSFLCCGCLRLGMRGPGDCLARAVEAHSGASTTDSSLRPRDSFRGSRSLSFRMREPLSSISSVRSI
Method in brief: (§1)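 CHO-K1 aequorin lines revived in DMEM F12 with 10% charcoal-stripped FBS, recovered 30 min at 37°C, then loaded 18-24 h at room temperature in the dark with 5 µM coelenterazine at 2.5x10^6 cells/mL. Cells were added at 1x10^5/well to compound, and flash luminescence was recorded immediately.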

[10] = target: T1, Sphingosine 1-phosphate receptor 1; test: Agonist activity at human S1P1 receptor by receptor internalisation assay
[11] = target: Sphingosine 1-phosphate receptor 5 (Homo sapiens, UniProt Q9H228); test: Agonist activity at human S1P5 receptor expressed in CHO-K1 cells by aequorin calcium accumulation assay; assay type: functional, cell-based; method in brief: as §1
Rattus norvegicus [12] = test: Lymphopenia activity in Lewis rat at 1 mg/kg, po measured at 8 hrs; assay type: functional, organism-based

Sphingosine 1-phosphate receptor 3, sequence (Q99500 whole entry): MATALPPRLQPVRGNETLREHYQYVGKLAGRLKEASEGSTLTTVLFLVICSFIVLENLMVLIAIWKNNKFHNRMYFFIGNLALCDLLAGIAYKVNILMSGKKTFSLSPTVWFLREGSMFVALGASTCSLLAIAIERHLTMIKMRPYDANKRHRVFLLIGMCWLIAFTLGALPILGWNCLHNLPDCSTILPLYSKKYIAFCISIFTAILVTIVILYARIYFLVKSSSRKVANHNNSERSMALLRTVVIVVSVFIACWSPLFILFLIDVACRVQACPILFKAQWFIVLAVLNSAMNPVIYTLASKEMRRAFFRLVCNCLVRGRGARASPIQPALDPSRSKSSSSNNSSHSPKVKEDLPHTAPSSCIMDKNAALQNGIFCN
T1 sequence (P21453 whole entry): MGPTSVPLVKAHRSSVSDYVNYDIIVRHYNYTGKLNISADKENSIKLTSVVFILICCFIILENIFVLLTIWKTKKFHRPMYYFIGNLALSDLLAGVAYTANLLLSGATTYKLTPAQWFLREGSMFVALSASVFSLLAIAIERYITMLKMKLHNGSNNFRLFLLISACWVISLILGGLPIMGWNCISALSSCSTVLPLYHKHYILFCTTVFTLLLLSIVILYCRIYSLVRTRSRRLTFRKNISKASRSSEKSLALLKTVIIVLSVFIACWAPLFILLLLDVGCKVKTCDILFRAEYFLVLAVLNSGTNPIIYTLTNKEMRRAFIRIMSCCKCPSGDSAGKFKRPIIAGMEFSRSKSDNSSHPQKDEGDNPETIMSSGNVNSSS
Sphingosine 1-phosphate receptor 2, sequence (O95136 whole entry): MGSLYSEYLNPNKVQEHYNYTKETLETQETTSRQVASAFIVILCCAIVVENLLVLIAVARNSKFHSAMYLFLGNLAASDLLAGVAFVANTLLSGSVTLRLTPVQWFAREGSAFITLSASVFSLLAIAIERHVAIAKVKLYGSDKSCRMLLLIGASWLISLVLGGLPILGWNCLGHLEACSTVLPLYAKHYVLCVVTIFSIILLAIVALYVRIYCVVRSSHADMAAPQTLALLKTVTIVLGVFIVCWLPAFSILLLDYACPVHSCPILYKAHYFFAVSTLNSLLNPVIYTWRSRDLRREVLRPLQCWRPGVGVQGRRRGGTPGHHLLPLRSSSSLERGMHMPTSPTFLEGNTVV
Sphingosine 1-phosphate receptor 5, sequence (Q9H228 whole entry): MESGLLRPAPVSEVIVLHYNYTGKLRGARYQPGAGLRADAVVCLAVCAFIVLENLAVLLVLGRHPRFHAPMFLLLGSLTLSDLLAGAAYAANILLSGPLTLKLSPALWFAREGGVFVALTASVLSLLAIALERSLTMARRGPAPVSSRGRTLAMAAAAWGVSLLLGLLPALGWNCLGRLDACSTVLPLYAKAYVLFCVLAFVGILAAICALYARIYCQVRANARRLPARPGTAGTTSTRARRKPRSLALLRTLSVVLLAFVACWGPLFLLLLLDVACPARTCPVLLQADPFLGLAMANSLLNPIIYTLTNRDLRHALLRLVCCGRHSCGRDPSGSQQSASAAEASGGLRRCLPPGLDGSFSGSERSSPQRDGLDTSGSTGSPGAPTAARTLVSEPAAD

SMILES	EC50 [1] [µM]	chromatographic logD [2]	EC50 [3] [nM]	EC50 [4] [nM]	further results
Cc1c2c(nn1-c1nnc(-c3ccc(OC(C)C)c(C#N)c3)s1)CNCC2	> 31.6	4.23		158	
CC(C)Oc1ccc(-c2nnc(N3CCOc4c(CCC(=O)O)cccc43)s2)cc1Cl			251		
CC(C)Oc1ccc(-c2nnc(-n3cc4c(n3)CCN(CCC(=O)O)C4)s2)cc1Cl	> 31.6	3.26	12.6	3.98	Activity (Rattus norvegicus [5]): Active; Activity (Rattus norvegicus [6]): inactive
Cc1c2c(nn1-c1nnc(-c3ccc(OC(C)C)c(Cl)c3)s1)CCN(CCC(=O)O)C2					Emax [7]: 0%; Emax [4]: 83%; Activity (Rattus norvegicus [8]): Active; Emax [9]: 7%; Emax [10]: 109%; Emax [11]: 63%; Activity (Rattus norvegicus [5]): Active; Activity (Rattus norvegicus [6]): Active
Cc1c2c(nn1-c1nnc(-c3ccc(OC(C)C)c(C#N)c3)s1)CCN(CC(=O)O)C2	> 31.6	2.88		100	
CC(C)Oc1ccc(-c2nnc(-n3cc4c(n3)CCN(CCCC(=O)O)C4)s2)cc1Cl	> 31.6	3.56	12.6	5.01	
Cc1c(-c2noc(-c3ccc(OC(C)C)c(C#N)c3)n2)ccc2c1CCN(CCC(=O)O)C2	> 39.8	3.41	31.6	5.01	
CC(C)Oc1ccc(-c2nnc(N3CCC(N4CCCC(C(=O)O)C4)CC3)s2)cc1Cl (centres undefined)			3980		
CC(C)Oc1ccc(-c2nnc(NC3CCN(CC(=O)O)CC3)s2)cc1Cl			2510		
CC(C)Oc1ccc(-c2nnc(-n3cc4c(n3)CCN(CCCC(=O)O)C4)s2)cc1C#N	> 31.6	2.87		6.31	
CC(C)Oc1ccc(-c2nnc(N3CCc4cc(CCC(=O)O)ccc43)s2)cc1Cl			100		
CCCCCCCCc1ccc(CCC(N)(CO)CO)cc1					Activity (Rattus norvegicus [5]): Active
CC(C)Oc1ccc(-c2nnc(-n3cc4c(n3)CCNC4)s2)cc1C#N	> 31.6	3.37	501	126	
CC(C)Oc1ccc(-c2nnc(-n3cc4c(n3)CCN(CCC(=O)O)C4)s2)cc1C#N	> 31.6	2.58	50.1	5.01	Activity (Rattus norvegicus [12]): Active; Activity (Rattus norvegicus [5]): Active
Cc1c2c(nn1-c1nnc(-c3ccc(OC(C)C)c(C#N)c3)s1)CCN(CCC(=O)O)C2	> 31.6	2.76	15.8	3.16	Activity (Rattus norvegicus [12]): Active; Activity (Rattus norvegicus [5]): Active
Cc1c2c(nn1-c1nnc(-c3ccc(OC(C)C)c(C#N)c3)s1)CCNC2	> 31.6	3.73	100	63.1	
CC(C)Oc1ccc(-c2nnc(-n3ncc4c3CCN(CCC(=O)O)C4)s2)cc1Cl	19.9	3.54	126	50.1	Activity (Rattus norvegicus [5]): inactive
Cc1c2c(nn1-c1nnc(-c3ccc(OC(C)C)c(Cl)c3)s1)CCNC2	> 31.6	5.32	126	158	
Cc1nn(-c2nnc(-c3ccc(OC(C)C)c(Cl)c3)s2)c(C)c1CCC(=O)O	> 31.6	4.3	39.8	20	

Continued, in another order:

EC50 [1] [µM]	chromatographic logD [2]	EC50 [3] [nM]	EC50 [4] [nM]	SMILES	further results
> 31.6	5.59	10000		CC(C)Oc1ccc(-c2nnc(-c3cnn(CCN4CCOCC4)c3)s2)cc1Cl	
		1580		CC(C)Oc1ccc(-c2nnc(NC3=CCNCC3)s2)cc1Cl	
		> 31600		CC(C)Oc1ccc(-c2nnc(NCCN)s2)cc1Cl	
> 31.6	7.04	251		CC(C)Oc1ccc(-c2nnc(-c3ccnn3C)s2)cc1Cl	
> 31.6	6.93	1000		CC(C)Oc1ccc(-c2nnc(-c3ccno3)s2)cc1Cl	
> 31.6	5.7	63.1		CC(C)Oc1ccc(-c2nnc(-c3cncn3C)s2)cc1Cl	
> 31.6	2.82	25100		CC(C)Oc1ccc(-c2nnc(-c3cnn(CC(=O)O)c3)s2)cc1Cl	
> 31.6	4.87	398	794	CC(C)Oc1ccc(-c2nnc(-n3ncc4c3CCNC4)s2)cc1Cl	
> 31.6	6.18	501		CC(C)Oc1ccc(-c2nnc(-n3cncn3)s2)cc1Cl	
20	8.65	251		CC(C)Oc1ccc(-c2nnc(-c3ccccc3)s2)cc1Cl	
		6310		CC(C)Oc1ccc(-c2nnc(N3CCNCC3)s2)cc1Cl	
> 31.6	5	631		CC(C)Oc1ccc(-c2nnc(-c3cn[nH]c3)s2)cc1Cl	
> 31.6	5.45	126		Cc1[nH]ncc1-c1nnc(-c2ccc(OC(C)C)c(Cl)c2)s1	
> 31.6	7.76	251		Cc1nc(C)c(-c2nnc(-c3ccc(OC(C)C)c(Cl)c3)s2)s1	
> 31.6	3.16	2510		Cc1c(-c2nnc(-c3ccc(OC(C)C)c(Cl)c3)s2)cnn1CCC(=O)O	
> 31.6	4.44	631	631	CC(C)Oc1ccc(-c2nnc(-n3cc4c(n3)CCNC4)s2)cc1Cl	
> 31.6	3.62	1000	1580	Cc1nn(-c2nnc(-c3ccc(OC(C)C)c(Cl)c3)s2)c(C)c1CC(=O)O	
		1260		CC(C)Oc1ccc(-c2nnc(Nc3ccc(CC(=O)O)cc3)s2)cc1Cl	
		> 31600		CC(C)Oc1ccc(-c2nnc(NCCNCCC(=O)O)s2)cc1Cl	

Source: ChEMBL document CHEMBL3769384, “Discovery of Tetrahydropyrazolopyridine as Sphingosine 1-Phosphate Receptor 3 (S1P3)-Sparing S1P1 Agonists Active at Low Oral Doses” (J Med Chem, 2016)
